18 molecules from ChEMBL document CHEMBL4052804, “Design and synthesis of piperazine acetate podophyllotoxin ester derivatives targeting tubulin depolymerization as new anticancer agents” (Bioorg Med Chem Lett, 2017) can be followed below.

Active and inactive are the calls of the source. No cut-off for these calls is given here.

One experiment deals with MCF7. The experiment can be described thus: Cytotoxicity against human MCF7 cells after 24 hrs by MTT assay. The class given is functional, cell-based. As to conditions: MCF7, 24 h. A digest of the protocol: (§1)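 In vitro antiproliferative screen by MTT assay against human MCF-7 breast, HeLa cervical, A549 lung adenocarcinoma and HepG-2 hepatoma cells. Output is the IC50.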
(Tetrazolium dyes change colour on reduction, which living cells bring about.)

A further experiment deals with L02. The experiment can be described thus: Cytotoxicity against human L02 cells after 24 hrs by MTT assay. The class given is cell-based. To be noted: L02, 24 h. In outline: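 Normal human liver L02 cells were tested at multiple concentrations in an MTT assay. Output is the median cytotoxic concentration (CC50).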
The subject of another experiment is HepG2. The experiment can be described thus: Cytotoxicity against human HepG2 cells after 24 hrs by MTT assay. The class given is functional, cell-based. To be noted: HepG2, 24 h. A digest of the protocol: as §1
For another experiment, the system named is A549. The experiment can be described thus: Cytotoxicity against human A549 cells after 24 hrs by MTT assay. The experiment is classed as functional, cell-based. As to conditions: A549, 24 h. In outline: as §1
Another experiment has as its system HeLa. The experiment can be described thus: Cytotoxicity against human HeLa cells after 24 hrs by MTT assay. The class given is functional, cell-based. A digest of the protocol:
as §1

The species entered for a further experiment is Homo sapiens. The experiment can be described thus: Induction of tubulin depolymerization in human MCF7 cells at 1 uM after 12 hrs by DAPI staining based confocal microscopic analysis. The class given is cell-based.

Regarding `COc1cc([C@@H]2c3cc4c(cc3[C@H](OC(=O)CN3CCN(c5ccccc5F)CC3)[C@H]3COC(=O)[C@H]23)OCO4)cc(OC)c1OC`, the half-inhibitory concentration (IC50) with MCF7 was 11.7 µM; with L02 it was greater than 100 µM; in the experiment on HepG2, 15.4 µM; with A549, 9.8 µM; in the experiment with HeLa, 18 µM.
With `COc1cc([C@@H]2c3cc4c(cc3[C@H](OC(=O)CN3CCN(c5ccccc5)CC3)[C@H]3COC(=O)[C@H]23)OCO4)cc(OC)c1OC`, the IC50 in the experiment on MCF7 turned out to be 22 µM; with L02 it was 75.8 µM; with HepG2, 16.6 µM; with A549, 15.2 µM; with HeLa, 33 µM.
On to `COc1cc([C@@H]2c3cc4c(cc3[C@H](OC(=O)CN3CCN(c5cccc(Cl)c5)CC3)[C@H]3COC(=O)[C@H]23)OCO4)cc(OC)c1OC`, for which the half-maximal inhibitory concentration (IC50) in the experiment on MCF7 was determined as 9.87 µM; with L02, 99.3 µM; in the experiment on HepG2, 13.5 µM; in the experiment on A549, 9.26 µM; with HeLa it was 8.3 µM.
With `COc1cc([C@@H]2c3cc4c(cc3[C@H](OC(=O)CN3CCN(c5cccc(Cl)c5Cl)CC3)[C@H]3COC(=O)[C@H]23)OCO4)cc(OC)c1OC`, the half-inhibitory concentration (IC50) in the experiment on MCF7 was 3.02 µM; in the experiment on L02, 97.8 µM; in the experiment on HepG2 it was 6.15 µM; in the experiment with A549 it was 7.51 µM; in the experiment with HeLa, 7.83 µM.
For `COc1cc([C@@H]2c3cc4c(cc3[C@H](OC(=O)CN3CCN(c5cccc(C(F)(F)F)c5)CC3)[C@H]3COC(=O)[C@H]23)OCO4)cc(OC)c1OC`, in that order: 7.19 µM, greater than 100 µM, 9.61 µM, 10.8 µM and 6.82 µM.
Taken in the same sequence, the figures for `COc1cc([C@@H]2c3cc4c(cc3[C@H](OC(=O)CN3CCN(c5ccc(C)cc5C)CC3)[C@H]3COC(=O)[C@H]23)OCO4)cc(OC)c1OC` were greater than 50 µM, 93.9 µM, 45.8 µM, 34.4 µM and 23.1 µM.
For the molecule `COc1cc2c(c(OC)c1OC)-c1ccc(OC)c(=O)cc1[C@@H](NC(C)=O)CC2`, the outcome in the experiment filed under Homo sapiens was Active.
With `COc1cc([C@@H]2c3cc4c(cc3[C@H](OC(=O)CN3CCN(C(c5ccccc5)c5ccccc5)CC3)[C@H]3COC(=O)[C@H]23)OCO4)cc(OC)c1OC`, the IC50 with MCF7 is 16.5 µM; in the experiment with L02, 65.8 µM; in the experiment with HepG2 it was 16.4 µM; in the experiment with A549, 12.3 µM; in the experiment on HeLa it was 23.2 µM.
For the molecule `COc1cc([C@@H]2c3cc4c(cc3[C@@H](O[C@@H]3O[C@@H]5CO[C@@H](C)O[C@H]5[C@H](O)[C@H]3O)[C@H]3COC(=O)[C@H]23)OCO4)cc(OC)c1O` [ETOPOSIDE], the concentration for half-maximal inhibition (IC50) in the experiment on MCF7 was 2.08 µM; in the experiment on L02 it was 7.75 µM; in the experiment on HepG2, 5.52 µM; in the experiment on A549, 6.21 µM; in the experiment with HeLa, 1.58 µM.
Turning to `CC(=O)O[C@H]1C(=O)[C@@]2(C)[C@H]([C@H](OC(=O)c3ccccc3)[C@]3(O)C[C@H](OC(=O)[C@H](O)[C@@H](NC(=O)c4ccccc4)c4ccccc4)C(C)=C1C3(C)C)[C@]1(OC(C)=O)CO[C@@H]1C[C@@H]2O`, the result in the experiment filed under Homo sapiens was inactive.
For the molecule `COc1cc([C@@H]2c3cc4c(cc3[C@H](OC(=O)CN3CCN(c5ccccc5Cl)CC3)[C@H]3COC(=O)[C@H]23)OCO4)cc(OC)c1OC`, the concentration for half-maximal inhibition (IC50) with MCF7 is 9.98 µM; in the experiment on L02, greater than 100 µM; in the experiment on HepG2, 17.7 µM; in the experiment with A549 it was 8.47 µM; in the experiment on HeLa, 11.3 µM.
Taken in the same sequence, the figures for `COc1ccccc1N1CCN(CC(=O)O[C@H]2c3cc4c(cc3[C@@H](c3cc(OC)c(OC)c(OC)c3)[C@H]3C(=O)OC[C@@H]32)OCO4)CC1` were 48.2 µM, 90.7 µM, 34.2 µM, 28.6 µM and greater than 50 µM.
For `COc1cc([C@@H]2c3cc4c(cc3[C@H](OC(=O)CN3CCN(c5ccc(F)cc5)CC3)[C@H]3COC(=O)[C@H]23)OCO4)cc(OC)c1OC`, the half-inhibitory concentration (IC50) in the experiment with MCF7 was 8.49 µM; in the experiment on L02, greater than 100 µM; with HepG2, 12.6 µM; with A549, 11.9 µM; in the experiment with HeLa it was 17.3 µM.
For the molecule `COc1cc([C@@H]2c3cc4c(cc3[C@H](OC(=O)CN3CCN(C(c5ccc(F)cc5)c5ccc(F)cc5)CC3)[C@H]3COC(=O)[C@H]23)OCO4)cc(OC)c1OC`, the IC50 with MCF7 is 6.23 µM; in the experiment on L02, greater than 100 µM; in the experiment on HepG2, 7.04 µM; with A549, 13.2 µM; in the experiment on HeLa, 9.54 µM.
Turning to `COc1cccc(N2CCN(CC(=O)O[C@H]3c4cc5c(cc4[C@@H](c4cc(OC)c(OC)c(OC)c4)[C@H]4C(=O)OC[C@@H]43)OCO5)CC2)c1`, the 50% inhibitory concentration (IC50) with MCF7 was 12.2 µM; in the experiment with L02 it was greater than 100 µM; in the experiment with HepG2 it was 36.7 µM; in the experiment on A549, 23.2 µM; with HeLa it was 36.7 µM.
For `COc1ccc(N2CCN(CC(=O)O[C@H]3c4cc5c(cc4[C@@H](c4cc(OC)c(OC)c(OC)c4)[C@H]4C(=O)OC[C@@H]43)OCO5)CC2)cc1`, the IC50 in the experiment on MCF7 is 13.5 µM; in the experiment with L02, 87.9 µM; in the experiment with HepG2 it was 25.9 µM; with A549 it was 16.4 µM; in the experiment with HeLa it was 31.6 µM.
For `COc1cc([C@@H]2c3cc4c(cc3[C@H](OC(=O)CN3CCN(c5ccc([N+](=O)[O-])cc5)CC3)[C@H]3COC(=O)[C@H]23)OCO4)cc(OC)c1OC`, in that order: 9.6 µM, greater than 100 µM, 6.87 µM, 8.15 µM and 11 µM.
For `COc1cc([C@@H]2c3cc4c(cc3[C@H](OC(=O)CN3CCN(C(c5ccccc5)c5ccc(Cl)cc5)CC3)[C@H]3COC(=O)[C@H]23)OCO4)cc(OC)c1OC` (some centres not stated), in that order: 7.75 µM, greater than 100 µM, 10.9 µM, 14.2 µM and 12.2 µM.

The term IC50 denotes the concentration at which inhibition is half-maximal. A high value points to weaker potency.
